From ChEMBL document CHEMBL1144664, “Design, synthesis, and SAR of new pyrrole-oxindole progesterone receptor modulators leading to 5-(7-fluoro-3,3-dimethyl-2-oxo-2,3-dihydro-1H-indol-5-yl)-1-methyl-1H-pyrrole-2-carbonitrile (WAY-255348)” (J Med Chem, 2008)
pIC50: −log10 of the molar value. Activity calls are given as the source filed them. The rule behind the calls is not given here.

Legend:
Glucocorticoid receptor = molecular target: T1, Glucocorticoid receptor (Homo sapiens, UniProt P04150); assay: Antagonist activity at human GR ligand binding domain expressed in african green monkey COS7 cells in presence of Dexamethasone by Gal4 hybrid assay; format: cell-based, COS-7
T1 sequence (P04150 whole entry): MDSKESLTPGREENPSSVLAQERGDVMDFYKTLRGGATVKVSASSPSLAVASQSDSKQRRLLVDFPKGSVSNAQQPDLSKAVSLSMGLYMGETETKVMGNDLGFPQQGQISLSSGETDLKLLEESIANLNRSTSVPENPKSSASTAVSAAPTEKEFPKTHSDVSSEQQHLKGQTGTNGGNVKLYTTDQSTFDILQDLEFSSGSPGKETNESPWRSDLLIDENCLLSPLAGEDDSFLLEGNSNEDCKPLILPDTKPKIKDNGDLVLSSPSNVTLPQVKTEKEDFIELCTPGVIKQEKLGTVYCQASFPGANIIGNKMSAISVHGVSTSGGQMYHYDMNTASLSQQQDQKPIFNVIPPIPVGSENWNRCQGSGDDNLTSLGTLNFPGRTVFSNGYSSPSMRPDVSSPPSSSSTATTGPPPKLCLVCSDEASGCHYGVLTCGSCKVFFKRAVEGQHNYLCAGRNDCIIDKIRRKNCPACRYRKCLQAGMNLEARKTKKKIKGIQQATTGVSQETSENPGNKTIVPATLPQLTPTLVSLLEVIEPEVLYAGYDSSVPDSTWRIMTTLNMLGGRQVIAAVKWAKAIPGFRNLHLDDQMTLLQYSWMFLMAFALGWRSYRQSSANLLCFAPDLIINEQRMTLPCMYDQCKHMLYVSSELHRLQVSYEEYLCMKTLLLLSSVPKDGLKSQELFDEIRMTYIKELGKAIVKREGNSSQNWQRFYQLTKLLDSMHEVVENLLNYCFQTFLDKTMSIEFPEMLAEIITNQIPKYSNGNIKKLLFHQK

[1] = molecular target: T2, Mineralocorticoid receptor (Homo sapiens) (UniProt P08235); assay: Agonist activity at human MR ligand binding domain receptor expressed in african green monkey COS7 cells by Gal4 hybrid assay; format: cell-based; settings: COS-7
T2 sequence (whole entry): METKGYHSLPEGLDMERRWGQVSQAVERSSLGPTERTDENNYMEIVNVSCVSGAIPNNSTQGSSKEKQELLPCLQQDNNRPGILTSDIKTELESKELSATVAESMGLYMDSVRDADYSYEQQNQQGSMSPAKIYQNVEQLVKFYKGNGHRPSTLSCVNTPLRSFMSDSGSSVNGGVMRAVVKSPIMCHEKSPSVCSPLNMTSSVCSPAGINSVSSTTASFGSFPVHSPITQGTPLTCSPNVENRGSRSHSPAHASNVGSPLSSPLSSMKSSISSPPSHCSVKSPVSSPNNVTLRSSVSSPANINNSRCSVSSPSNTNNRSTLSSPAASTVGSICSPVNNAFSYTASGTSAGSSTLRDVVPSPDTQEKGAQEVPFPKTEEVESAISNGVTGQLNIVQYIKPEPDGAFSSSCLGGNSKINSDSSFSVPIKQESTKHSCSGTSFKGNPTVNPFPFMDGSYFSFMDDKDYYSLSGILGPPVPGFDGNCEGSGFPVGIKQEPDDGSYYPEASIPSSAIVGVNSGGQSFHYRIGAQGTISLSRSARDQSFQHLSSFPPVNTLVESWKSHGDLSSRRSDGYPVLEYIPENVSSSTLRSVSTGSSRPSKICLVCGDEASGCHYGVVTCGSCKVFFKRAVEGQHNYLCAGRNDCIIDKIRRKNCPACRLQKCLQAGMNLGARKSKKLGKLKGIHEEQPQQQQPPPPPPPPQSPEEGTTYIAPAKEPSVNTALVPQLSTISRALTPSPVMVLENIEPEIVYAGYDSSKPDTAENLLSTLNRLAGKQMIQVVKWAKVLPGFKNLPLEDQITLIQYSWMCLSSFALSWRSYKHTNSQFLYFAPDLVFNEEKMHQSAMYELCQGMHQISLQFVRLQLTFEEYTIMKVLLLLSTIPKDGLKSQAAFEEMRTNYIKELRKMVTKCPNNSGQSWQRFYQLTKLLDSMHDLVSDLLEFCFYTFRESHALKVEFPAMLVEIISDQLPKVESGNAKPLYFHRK
Outline: (§1)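 Gal4-steroid receptor LBD fusion plasmid plus GAL4_UAS (5 copies, E1b TATA)-luciferase reporter, 50 ng/well each, transfected 16 h into COS-7 cells grown in phenol red-free DMEM with 10% charcoal/dextran-treated FBS. Compound treatment 20 h, then luciferase read-out. Antagonist mode uses 3 nM aldosterone (hMR) or 5 nM 17β-estradiol (hER). Values are the average of at least duplicate determinations.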

[2] = molecular target: T3, Mineralocorticoid receptor (Homo sapiens, UniProt P08235); assay: Antagonist activity at human MR ligand binding domain expressed in african green monkey COS7 cells in presence of aldosterone by Gal4 hybrid assay; format: cell-based, COS-7; outline: as §1
T3 sequence (P08235 whole entry): T2 sequence (whole entry)

[3] = molecular target: T4, Estrogen receptor (Homo sapiens) (UniProt P03372); assay: Agonist activity at human ER ligand binding domain expressed in african green monkey COS7 cells by Gal4 hybrid assay; format: cell-based; settings: COS-7; outline: as §1
T4 sequence (whole entry): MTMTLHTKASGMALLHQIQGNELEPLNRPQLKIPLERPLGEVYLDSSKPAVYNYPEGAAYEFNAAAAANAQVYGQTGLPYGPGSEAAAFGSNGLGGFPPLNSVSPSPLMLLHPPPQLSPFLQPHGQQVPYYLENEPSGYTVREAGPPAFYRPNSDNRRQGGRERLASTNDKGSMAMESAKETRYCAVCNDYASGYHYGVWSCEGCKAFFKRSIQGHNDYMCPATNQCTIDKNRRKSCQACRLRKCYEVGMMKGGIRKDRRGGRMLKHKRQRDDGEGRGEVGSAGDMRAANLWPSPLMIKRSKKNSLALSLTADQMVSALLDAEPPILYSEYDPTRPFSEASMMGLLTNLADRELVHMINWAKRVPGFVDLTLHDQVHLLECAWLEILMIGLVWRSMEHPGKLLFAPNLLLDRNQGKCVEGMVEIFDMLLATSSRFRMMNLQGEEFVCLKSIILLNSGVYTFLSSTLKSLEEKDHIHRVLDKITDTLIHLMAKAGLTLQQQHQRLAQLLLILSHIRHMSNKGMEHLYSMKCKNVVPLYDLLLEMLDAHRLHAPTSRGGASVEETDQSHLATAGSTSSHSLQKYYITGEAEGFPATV

Estrogen receptor = molecular target: T5, Estrogen receptor (Homo sapiens, UniProt P03372); assay: Antagonist activity at human ER ligand binding domain expressed in african green monkey COS7 cells in presence of 17-beta-estradiol by Gal4 hybrid assay; format: cell-based, COS-7; outline: as §1
T5 sequence (P03372 whole entry): T4 sequence (whole entry)

Androgen receptor = molecular target: T6, Androgen receptor (Homo sapiens, UniProt P10275)
T6 sequence (P10275 whole entry): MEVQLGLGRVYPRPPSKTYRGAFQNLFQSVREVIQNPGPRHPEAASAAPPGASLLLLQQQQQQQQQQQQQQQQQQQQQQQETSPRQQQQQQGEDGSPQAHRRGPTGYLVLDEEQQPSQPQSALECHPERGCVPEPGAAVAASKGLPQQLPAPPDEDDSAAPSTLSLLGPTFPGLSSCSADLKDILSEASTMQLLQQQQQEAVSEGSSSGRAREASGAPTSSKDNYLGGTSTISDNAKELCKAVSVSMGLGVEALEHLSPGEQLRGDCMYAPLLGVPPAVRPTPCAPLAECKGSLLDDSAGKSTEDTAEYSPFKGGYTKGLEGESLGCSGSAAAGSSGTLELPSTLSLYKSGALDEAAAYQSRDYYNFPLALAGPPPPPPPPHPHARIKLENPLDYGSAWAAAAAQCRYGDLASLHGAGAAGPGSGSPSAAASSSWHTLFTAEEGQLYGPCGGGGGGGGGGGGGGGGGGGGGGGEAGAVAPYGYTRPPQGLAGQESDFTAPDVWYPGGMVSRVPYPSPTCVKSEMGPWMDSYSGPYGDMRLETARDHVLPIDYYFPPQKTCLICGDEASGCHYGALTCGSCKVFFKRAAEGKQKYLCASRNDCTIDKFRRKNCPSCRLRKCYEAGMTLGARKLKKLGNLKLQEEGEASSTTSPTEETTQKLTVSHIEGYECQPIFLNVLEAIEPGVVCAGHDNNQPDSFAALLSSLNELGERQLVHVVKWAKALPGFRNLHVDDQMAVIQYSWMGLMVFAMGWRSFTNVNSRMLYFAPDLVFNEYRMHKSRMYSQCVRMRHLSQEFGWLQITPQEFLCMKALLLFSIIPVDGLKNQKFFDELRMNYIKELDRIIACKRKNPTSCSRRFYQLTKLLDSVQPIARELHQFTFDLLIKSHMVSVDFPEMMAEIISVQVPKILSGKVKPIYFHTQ

For `COC[C@]1(OC)CC[C@H]2[C@@H]3CCC4=CC(=O)CCC4=C3[C@@H](c3ccc(/C=N/O)cc3)C[C@@]21C` [ASOPRISNIL], the pIC50 (Glucocorticoid receptor) was 7.07, the Activity [1] was “inactive” and the pIC50 [2] was 5.80. For the same molecule, the Activity [3] was “inactive”, the pIC50 (Estrogen receptor) was 5.72 and the pIC50 (Androgen receptor) was 8.21.
